Measured values taken from ChEMBL document CHEMBL1667743, “Functional in vivo imaging of cysteine cathepsin activity in murine model of inflammation” (Bioorg Med Chem, 2011).

Tests used:
[1] = substrate: CCN(CC)c1ccc2nc3ccc(/N=N/c4ccc(N(C)CCCC(=O)NCCNC(=O)[C@H](CCNC(=O)CCCCCN5/C(=C\C=C\C=C\C=C\C6N(CC)c7ccc(S(=O)(=O)O)cc7C6(C)C)C(C)(C)c6cc(S(=O)(=O)[O-])ccc65)NC(=O)[C@H](CC5CCCCC5)NC(=O)N5CCOCC5)cc4)cc3[n+](-c3ccccc3)c2c1; test: (§1) Activity at recombinant cathepsin L
Outline: (§2)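 Active-site-titrated (E-64) recombinant human cathepsins B, L, S and in-house cathepsin K, 10 nM final in pH 6.5 acetate/HEPES buffer with 300 mM NaCl, 0.001% Pluronic and L-cysteine; DMSO-dissolved Cy7/BHQ-3 quenched substrate 0.8–40 µM final (DMSO ≤1%); fluorescence read at 25 °C (λex 710, λem 767 nm); steady-state data fitted by non-linear least squares to Michaelis–Menten with substrate inhibition.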

[2] = substrate: CC(C)(C)OC(=O)NCC[C@H](NC(=O)[C@H](CC1CCCCC1)NC(=O)N1CCOCC1)C(=O)NCCNC(=O)OCC1c2ccccc2-c2ccccc21; test: as §1; outline: as §2
[3] = substrate: CCN(CC)c1ccc2nc3ccc(/N=N/c4ccc(N(C)CCCC(=O)NCCNC(=O)[C@H](CCNC(=O)CCCCCN5/C(=C\C=C\C=C\C=C\C6N(CC)c7ccc(S(=O)(=O)O)cc7C6(C)C)C(C)(C)c6cc(S(=O)(=O)[O-])ccc65)NC(=O)[C@H](CC5CCCCC5)NC(=O)N5CCOCC5)cc4)cc3[n+](-c3ccccc3)c2c1; test: (§3) Ratio of Kcat/Km for recombinant cathepsin L; outline: as §2
[4] = substrate: CC(C)(C)OC(=O)NCC[C@H](NC(=O)[C@H](CC1CCCCC1)NC(=O)N1CCOCC1)C(=O)NCCNC(=O)OCC1c2ccccc2-c2ccccc21; test: as §3; outline: as §2
[5] = substrate: CC(C)(C)OC(=O)NCC[C@H](NC(=O)[C@H](CC1CCCCC1)NC(=O)N1CCOCC1)C(=O)NCCNC(=O)OCC1c2ccccc2-c2ccccc21; test: Activity at recombinant cathepsin K; outline: as §2
[6] = substrate: CC(C)(C)OC(=O)NCC[C@H](NC(=O)[C@H](CC1CCCCC1)NC(=O)N1CCOCC1)C(=O)NCCNC(=O)OCC1c2ccccc2-c2ccccc21; test: Ratio of Kcat/Km for recombinant cathepsin K; outline: as §2
[7] = substrate: CCN(CC)c1ccc2nc3ccc(/N=N/c4ccc(N(C)CCCC(=O)NCCNC(=O)[C@H](CCNC(=O)CCCCCN5/C(=C\C=C\C=C\C=C\C6N(CC)c7ccc(S(=O)(=O)O)cc7C6(C)C)C(C)(C)c6cc(S(=O)(=O)[O-])ccc65)NC(=O)[C@H](CC5CCCCC5)NC(=O)N5CCOCC5)cc4)cc3[n+](-c3ccccc3)c2c1; test: (§4) Ratio of Kcat/Km for recombinant cathepsin S; outline: as §2
[8] = substrate: CC(C)(C)OC(=O)NCC[C@H](NC(=O)[C@H](CC1CCCCC1)NC(=O)N1CCOCC1)C(=O)NCCNC(=O)OCC1c2ccccc2-c2ccccc21; test: as §4; outline: as §2
[9] = substrate: CCN(CC)c1ccc2nc3ccc(/N=N/c4ccc(N(C)CCCC(=O)NCCNC(=O)[C@H](CCNC(=O)CCCCCN5/C(=C\C=C\C=C\C=C\C6N(CC)c7ccc(S(=O)(=O)O)cc7C6(C)C)C(C)(C)c6cc(S(=O)(=O)[O-])ccc65)NC(=O)[C@H](CC5CCCCC5)NC(=O)N5CCOCC5)cc4)cc3[n+](-c3ccccc3)c2c1; test: (§5) Activity at recombinant cathepsin S; outline: as §2
[10] = substrate: CC(C)(C)OC(=O)NCC[C@H](NC(=O)[C@H](CC1CCCCC1)NC(=O)N1CCOCC1)C(=O)NCCNC(=O)OCC1c2ccccc2-c2ccccc21; test: as §5; outline: as §2

B1: Procathepsin L (Homo sapiens), P07711 (protein)
chain: MNPTLILAAFCLGIASATLTFDHSLEAQWTKWKAMHNRLYGMNEEGWRRAVWEKNMKMIELHNQEYREGKHSFTMAMNAFGDMTSEEFRQVMNGFQNRKPRKGKVFQEPLFYEAPRSVDWREKGYVTPVKNQGQCGSCWAFSATGALEGQMFRKTGRLISLSEQNLVDCSGPQGNEGCNGGLMDYAFQYVQDNGGLDSEESYPYEATEESCKYNPKYSVANDTGFVDIPKQEKALMKAVATVGPISVAIDAGHESFLFYKEGIYFEPDCSSEDMDHGVLVVGYGFESTESDNNKYWLVKNSWGEEWGMGGYVKMAKDRRNHCGIASAASYPTV
[1]
  Km: 280 µM
[2]
  Km: 840 µM
[3]
  kcat/Km: 187 M⁻¹ s⁻¹
[4]
  kcat/Km: 7070 M⁻¹ s⁻¹

B2: Cathepsin K (Homo sapiens), P43235 (protein)
chain: MWGLKVLLLPVVSFALYPEEILDTHWELWKKTHRKQYNNKVDEISRRLIWEKNLKYISIHNLEASLGVHTYELAMNHLGDMTSEEVVQKMTGLKVPLSHSRSNDTLYIPEWEGRAPDSVDYRKKGYVTPVKNQGQCGSCWAFSSVGALEGQLKKKTGKLLNLSPQNLVDCVSENDGCGGGYMTNAFQYVQKNRGIDSEDAYPYVGQEESCMYNPTGKAAKCRGYREIPEGNEKALKRAVARVGPVSVAIDASLTSFQFYSKGVYYDESCNSDNLNHAVLAVGYGIQKGNKHWIIKNSWGENWGNKGYILMARNKNNACGIANLASFPKM
[5]
  Km: 89 µM
[6]
  kcat/Km: 187 M⁻¹ s⁻¹

B3: Cathepsin S (Homo sapiens), P25774 (protein)
chain: MKRLVCVLLVCSSAVAQLHKDPTLDHHWHLWKKTYGKQYKEKNEEAVRRLIWEKNLKFVMLHNLEHSMGMHSYDLGMNHLGDMTSEEVMSLMSSLRVPSQWQRNITYKSNPNRILPDSVDWREKGCVTEVKYQGSCGACWAFSAVGALEAQLKLKTGKLVSLSAQNLVDCSTEKYGNKGCNGGFMTTAFQYIIDNKGIDSDASYPYKAMDQKCQYDSKYRAATCSKYTELPYGREDVLKEAVANKGPVSVGVDARHPSFFLYRSGVYYEPSCTQNVNHGVLVVGYGDLNGKEYWLVKNSWGHNFGEEGYIRMARNKGNHCGIASFPSYPEI
[7]
  kcat/Km: 14200 M⁻¹ s⁻¹
[8]
  kcat/Km: 15100 M⁻¹ s⁻¹
[9]
  Km: 25 µM
[10]
  Km: 1.3 µM
